Screens deposited in PubChem by The Scripps Research Institute Molecular Screening Center.
CHO parental Ca: counter-screen for OX1R antagonists: effect in parental CHO cells; 330,000 tested, 0.63% active; parental CHO-K1, ATP-induced calcium, Fluo-8 fluorescence; AID 463079; inhibition, % at 5.6 µM;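 active = inhibition above that plate's mean sample inhibition plus 3 SD, cut at about 26% in these data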
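Assay system: parental CHO cells; Read-out basis: percent inhibition of ATP-evoked calcium rise, normalized to controls; Benchmarks: ATP and no-ATP DMSO wells; Compound dosing: single nominal dose of 5.6 µM per compound; Signal: Fluo-8 calcium dye fluorescence; Also added: ATP as calcium-mobilizing challenge; Repeats: singlicate.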
TRPML3 agonist: human mucolipin-3 channel agonism; Q8TDD5; HEK293 TRPML3-YFP, Fluo-8 calcium fluorescence; 100% = the carbachol control signal; activation, % at 3 µM; 220,000 tested, 0.29% active; AID 1448;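 active = activation above its plate's cutoff, the mean activation of the plate's test wells plus 3 SD, cut at about 12% in these data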
Target sequence (Q8TDD5 whole entry, looked up): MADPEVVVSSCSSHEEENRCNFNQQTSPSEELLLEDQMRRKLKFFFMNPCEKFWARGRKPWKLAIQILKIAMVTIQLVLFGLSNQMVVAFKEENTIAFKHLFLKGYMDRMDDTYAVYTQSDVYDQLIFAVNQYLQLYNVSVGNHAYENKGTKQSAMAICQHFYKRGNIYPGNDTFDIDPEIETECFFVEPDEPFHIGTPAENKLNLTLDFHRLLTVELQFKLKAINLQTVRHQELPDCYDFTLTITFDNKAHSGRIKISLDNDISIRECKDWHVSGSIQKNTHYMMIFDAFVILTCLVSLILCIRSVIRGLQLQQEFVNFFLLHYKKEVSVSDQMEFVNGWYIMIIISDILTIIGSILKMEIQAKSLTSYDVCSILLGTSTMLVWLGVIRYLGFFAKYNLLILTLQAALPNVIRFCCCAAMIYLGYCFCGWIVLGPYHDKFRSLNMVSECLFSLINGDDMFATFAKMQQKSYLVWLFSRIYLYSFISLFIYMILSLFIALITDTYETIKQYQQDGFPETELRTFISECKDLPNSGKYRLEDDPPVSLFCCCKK
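Material: TRPML3-YFP stable HEK293 cells | Dosing: One concentration, 3 µM nominal, 0.3% DMSO | Timing: 125 s total fluorescence read per well | Technique: Fluo-8 calcium dye fluorescence, ex 470-495, em 515-575 nm | Measure: Percent activation from peak-to-basal fluorescence ratio, scaled between DMSO and carbachol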
OX1R antag-1: blocks the human orexin 1 receptor; OX1R-expressing cells, FRET antagonist read-out; 330,000 tested, 1.8% active; inhibition, % at 6.6 µM; AID 485270; O43613; in the data active = inhibition mostly above about 38%, no sharp cut-off; inactive = mostly below about 40%
TRPN1 ag: agonists of zebrafish TRPN1 channel. HEK293 zebrafish TRPN1-YFP, Fluo-8 calcium fluorescence; 100% = response to 87 µM carbachol. activation, % at 3 µM. 220,000 tested, 0.18% active. AID 1424;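 active = activation above its plate's cutoff, the mean activation of test wells on that plate plus 3 SD, cut at about 19% in these data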
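Material – zebrafish TRPN1-YFP in HEK293 cells · Doses – 3 µM single point · Schedule – dye 1 h 37 °C plus 30 min RT · Signal – Fluo-8 calcium fluorescence, excitation 470-495 nm, emission 515-575 nm · Read-out – % activation versus carbachol response · Control set – carbachol high, DMSO low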
OX1R antag-2: blocks the human orexin 1 receptor | 330,000 tested, 0.43% active | AID 434989 | O43613 | inhibition, % at 5 µM | CHO/OX1R cells, Fluo-8 calcium fluorescence, orexin A;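 active = inhibition above its plate's threshold, mean inhibition of all tested compounds on the plate plus 3 SD, cut at about 37% in these data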
Each line names hits and unclear results; the compound was inactive in the other large screens. This is a sample that favours compounds with a hit; in the whole collection about 2.5% have one here.

O=C(CCCN1C(=O)c2ccccc2C1=O)NCCN1C(=O)S/C(=C\c2cccs2)C1=O	OX1R antag-1 66
Cc1ccccc1-c1cc(C(=O)Nc2sc(C(=O)OC(C)C)c(C)c2C#N)c2ccccc2n1	OX1R antag-1 45
Cc1nc2ccccc2c2oc(C(=O)NCc3ccccn3)cc12	none
COC(=O)c1cc(C(=O)OCC(=O)NCc2cccs2)cc([N+](=O)[O-])c1	OX1R antag-1 31 (no result: TRPML3 agonist, TRPN1 ag)
Cc1cc2c(Nc3ccccc3)ncnc2s1	none
Cc1[nH]c2ccc(C(=O)OCCN(C)C)cc2c1C	none
C=CCn1c(-c2cccs2)nc2nc3ccccc3nc21	OX1R antag-1 72
COc1ccc(-c2noc(-c3cccs3)n2)cc1OC	none
N#Cc1cnn2c(C(F)(F)F)cc(-c3ccccc3)nc12	CHO parental Ca 54 (no result: TRPML3 agonist, TRPN1 ag)
CCN(CC)c1nc2c(c(=O)[nH]c(=O)n2C)n1CCOc1ccccc1	none (no result: TRPML3 agonist, TRPN1 ag)
Clc1cccc(Cl)c1/C=N\Nc1nccs1	none
N#Cc1nc(-c2ccc(Cl)cc2)oc1NCc1ccco1	CHO parental Ca 44
Cn1cnc2ccc([N+](=O)[O-])cc2c1=O	OX1R antag-1 75.1
CC1CN(CC(=O)NCc2ccccc2)CC(C)O1 (centres undefined)	none (no result: TRPML3 agonist, TRPN1 ag)
CCOC(=O)c1c(CSc2ccccc2)n(C)c2cc(Br)c(OC)c(O)c12	none (no result: TRPML3 agonist, TRPN1 ag)
Cn1ncc2c(N3CCC(Cc4ccccc4)CC3)ncnc21	OX1R antag-1 58
O=C(Nc1ccc(Br)cc1)c1cnc[nH]1	none (no result: TRPML3 agonist, TRPN1 ag)
CCCn1c(CNc2ccc(Br)cc2)nc2ccccc21	CHO parental Ca 34
COCc1[nH]nc2c1C(c1cc(OC)c(O)c(OC)c1)C(C#N)=C(N)O2 (centres undefined)	OX1R antag-1 76
N#Cc1nc(Cc2ccccc2)oc1NCc1ccccc1Cl	CHO parental Ca 36
CC1CCCCN1CCNC(=O)C1CCCN(S(=O)(=O)c2cccc3nsnc23)C1 (centres undefined)	OX1R antag-1 46 (no result: TRPML3 agonist, TRPN1 ag)
CCCCCCCC[n+]1cccc2c3ccccc3ccc21	CHO parental Ca 63.2
COc1ccc(OC)c(NC(=O)COC(=O)CCS(=O)(=O)c2ccc(Cl)cc2)c1	none (no result: TRPML3 agonist, TRPN1 ag)
CCN(CC)C(=O)CSC(Nc1ccc(F)cc1)=C(C#N)C#N	none
COc1ccccc1N=C1NC(=O)/C(=C/c2ccc(N(C)C)cc2)S1	none (no result: TRPML3 agonist, TRPN1 ag)
COc1cc(C(=O)OCC(=O)c2c[nH]c3ccccc23)ccc1OCC(=O)N1CCOCC1	none
Cc1nn(C)c(C)c1N1C(=O)c2cccc3c(N)ccc(c23)C1=O	CHO parental Ca 51, TRPML3 agonist 93, TRPN1 ag 131, OX1R antag-2 62
CCOc1ccccc1OCCCC(=O)NNC(=O)c1nn(C)c(=O)c2ccccc12	none (no result: TRPML3 agonist, TRPN1 ag)
Cc1nn(C)cc1C(=O)/C=C/c1ccc([N+](=O)[O-])cc1	none
CCN1CCN(C2=C(NS(=O)(=O)c3ccccc3)C(=O)c3ccccc3C2=O)CC1	OX1R antag-1 74 (no result: TRPML3 agonist, TRPN1 ag)
C#CCOCCOCCOCCNc1nc(N2CCN(C(=O)CCCCCCCCCCNC(=O)[C@H]([C@@H](C)CC)n3cc(CCCCCN)nn3)CC2)nc(N2CCN(C(=O)CCCCCCCCCCNC(=O)[C@@H]([C@H](C)CC)n3cc(CCCCCN)nn3)CC2)n1	CHO parental Ca 79 (no result: TRPML3 agonist, TRPN1 ag)
CN(C)CCCNc1nc2sc3c(c2c(=O)n1CCc1ccccc1)CCCCC3	none
Cc1cc(OCc2nnc(SC(C)C(=O)O)n2Cc2ccccc2)ccc1Cl (centres undefined)	none (no result: CHO parental Ca, OX1R antag-1, OX1R antag-2)
CSc1nc(C(=O)N2CCCC(N3CCN(c4ccccc4C)CC3)C2)cs1 (centres undefined)	none (no result: TRPML3 agonist, TRPN1 ag)
CCC1Oc2ccc(C)cc2N(CC(=O)NCCc2ccc(OC)c(OC)c2)C1=O (centres undefined)	OX1R antag-1 61.8
C#CCSc1nnc(-c2ccc([N+](=O)[O-])cc2)o1	OX1R antag-1 51
COc1cc(Br)cc2cc(C(=O)OC3CCN(C)CC3)c(=O)oc12	OX1R antag-1 49.3
O=C1c2cccnc2C(=O)N1Cc1ccc(S(=O)(=O)N2CCOc3ccc(Cl)cc32)cc1	none (no result: TRPML3 agonist, TRPN1 ag)
O=C(CN1CCN(S(=O)(=O)/C=C/c2ccccc2)CC1)Nc1ccccc1N1CCOCC1	none
Cc1noc(C)c1NC(=O)N(C)C[C@@H]1Oc2ccc(NC(=O)Cc3cn(C)c4ccccc34)cc2CC(=O)N([C@H](C)CO)C[C@@H]1C	none (no result: TRPML3 agonist, TRPN1 ag)
O=S(=O)(NCc1ccc2c(c1)OCO2)c1ccc2oc3ccccc3c2c1	OX1R antag-1 52
COc1cccc2c1C(=O)c1c(O)c3c(c(O)c1C2=O)C[C@@](O)(C(=O)CO)C[C@@H]3O[C@H]1C[C@H](N)[C@H](O)[C@H](C)O1	OX1R antag-1 44, TRPN1 ag 27
O=C(CCN1C(=O)COc2ccccc21)NCCCN1CCCC1	none (no result: TRPML3 agonist, TRPN1 ag)
COc1cc(C(=O)OCC(=O)N2CCCC2)cc2c1OCCO2	none (no result: TRPML3 agonist, TRPN1 ag)
C#CCN(CC=C)C(=O)CCc1nnc(COc2ccccc2)o1	none
O=c1c2ccccc2ncn1-c1ccc([N+](=O)[O-])cc1[N+](=O)[O-]	OX1R antag-1 58.1 (no result: TRPML3 agonist, TRPN1 ag)
O=C(O)c1ccc(Sc2nnc3ccccn23)c([N+](=O)[O-])c1	OX1R antag-1 72
Cc1c(/C=N/NC(=O)c2sc3ccccc3c2Cl)cnn1C	OX1R antag-1 47.8
COc1ccc(NS(=O)(=O)c2ccc(O)c(NS(=O)(=O)c3ccc(NC(C)=O)cc3)c2)cc1	none (no result: TRPML3 agonist, TRPN1 ag)
NC(=O)c1ccsc1NC(=O)CSc1nc2ccccc2c(=O)n1CCCO	none
O=C(COC(=O)c1ccccc1NC(=O)c1ccco1)Nc1ccc2c(c1)OCO2	OX1R antag-1 72
CN(C(=O)Cn1cnc2ccccc2c1=O)C1CCS(=O)(=O)C1 (centres undefined)	none (no result: TRPML3 agonist, TRPN1 ag)
COc1ccc(S(=O)(=O)N2CCCOC2CNC(=O)C(=O)NCCc2ccco2)cc1C (centres undefined)	OX1R antag-1 70 (no result: TRPML3 agonist, TRPN1 ag)
COc1ccccc1CNC(=O)CCc1ccccc1	none (no result: TRPML3 agonist, TRPN1 ag)
COc1ccc(C(=O)OCC(=O)Nc2nnc(-c3ccccc3)o2)cc1	OX1R antag-1 52.0 (no result: TRPML3 agonist, TRPN1 ag)
O=C(COC(=O)c1ccccc1NCc1ccco1)Nc1ccc2c(c1)OCO2	none
CCC1CCCCN1S(=O)(=O)c1ccc(NC(=O)c2nc(S(C)(=O)=O)ncc2Cl)cc1 (centres undefined)	CHO parental Ca 55, OX1R antag-1 53, OX1R antag-2 53 (no result: TRPML3 agonist, TRPN1 ag)
CCn1c(SCC(=O)Nc2ccc3c(c2)OCCO3)nnc1-c1cccnc1	none (no result: TRPML3 agonist, TRPN1 ag)
Cc1csc2c(N3CCN(C(=O)Nc4ccc(Cl)c(Cl)c4)CC3)ncnc12	OX1R antag-2 43
O=C(O)COc1ccc2c(c1)O/C(=C\c1cccs1)C2=O	none
COc1ccc2c(c1)c(C(=O)CN1CCc3ccccc3C1)c(C)n2C	none
CCC1(C)NC(=O)N(CC(=O)Nc2cc(C)on2)C1=O (centres undefined)	none (no result: TRPML3 agonist, TRPN1 ag)
